ChEMBL document CHEMBL1799978, “Akt-dependent anabolic activity of natural and synthetic brassinosteroids in rat skeletal muscle cells” (J Med Chem, 2011)
The source made the active and inactive calls.

Key:
Rattus norvegicus [1] = test: Upregulation of Igfbp1 gene expression in Wistar rat at 60 mg/kg, po qd for 24 days by PCR analysis relative to control; assay type: functional
In short: (§1)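 Male Wistar rats gavaged daily 24 d with 60 mg/kg or vehicle (5% DMSO in corn oil). RNA from pooled (n=5) frozen gastrocnemius samples run on a rat insulin signaling PCR array (84 genes). Fold change computed as 2^(-ΔCt), with a 4-fold threshold.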

Rattus norvegicus [2] = test: Upregulation of Fbp2 gene expression in Wistar rat at 60 mg/kg, po qd for 24 days by PCR analysis relative to control; assay type: functional; in short: as §1
L6 [3] = test: Activation of Akt phosphorylation at Ser473 in rat L6 cells at 10 uM after 1 hr by Western blot analysis; assay type: cell-based
In short: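 Differentiated L6 myotubes exposed to 10 μM compound for 1 h; IGF-1 6.5 nM for 10 min served as positive control. Lysis in ice-cold RIPA with 10 mM NaF, 2 mM orthovanadate, 1 mM PMSF and protease inhibitors, spun 12,000 g 20 min 4°C. Lysates normalized to 50 μg soluble protein, immunoblotted for phospho-Akt (Ser473); stripped blots reprobed for total Akt as loading control; ECL detection.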

L6 [4] = test: Cytotoxicity against rat L6 cells up to 30 uM after 24 hrs by MTT assay; assay type: cell-based; conditions: l6, 24 h
In short: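 Fully differentiated L6 myotubes (myoblasts fused after 7–9 d in 2% serum) treated with compounds up to 30 μM against 0.1% ethanol vehicle. Viability by MTT assay in triplicate, read at 550 nm, alongside cytological observation.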

Rattus norvegicus [5] = test: Induction of Myf6 mRNA expression in Wistar rat at 60 mg/kg, po qd for 24 days by RT-PCR analysis relative to control; assay type: functional
In short: (§2)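 Gastrocnemius muscle from male Wistar rats dosed orally with 60 mg/kg daily for 24 d, or vehicle. Conventional RT-PCR on individual muscle samples (n=5 per group), duplicate determinations. Compared with control by Student t test.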

Rattus norvegicus [6] = test: Effect on Eif2b1 gene expression in Wistar rat at 60 mg/kg, po qd for 24 days by PCR analysis relative to control; assay type: functional, organism-based; set-up: dose 60 mg/kg; in short: as §1
Rattus norvegicus [7] = test: Induction of Myod1 mRNA expression in Wistar rat at 60 mg/kg, po qd for 24 days by RT-PCR analysis relative to control; assay type: functional; in short: as §2
L6 [8] = test: Increase in protein synthesis in rat L6 cells assessed as [3H]-phenylalanine incorporation at 10 uM after 4 hrs by scintillation counting relative to control; assay type: functional
In short: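 L6 myotubes (differentiated in 2% serum) washed with serum-free DMEM. Incubated 4 h with 0.5 μCi/mL [3H]-phenylalanine plus vehicle (0.1% ethanol), compound (0.3–30 μM, or 10 μM), or 6.5 nM IGF-1. Protein precipitated with 5% TCA, dissolved in 0.5 N NaOH, scintillation-counted, normalized to mg protein (BCA). Triplicate; ANOVA/Dunnett.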

NIH3T3 [9] = test: Cytotoxicity against mouse NIH/3T3 cells at 0.3 to 30 uM after 24 hrs by MTT assay; assay type: cell-based; conditions: nih3t3, 24 h
In short: (§3)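 NIH-3T3 murine fibroblasts grown in DMEM with 10% FBS at 37°C in 5% CO2. Exposed to 0.3–30 μM for 24 h at 37 °C. MTT read at 550 nm. Absorbance expressed relative to vehicle control cells (taken as 100% proliferation). n=6 from repeated experiments.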

Rattus norvegicus [10] = test: Upregulation of Srebf1 gene expression in Wistar rat at 60 mg/kg, po qd for 24 days by PCR analysis relative to control; assay type: functional; in short: as §1
L6 [11] = test: Decrease in protein degradation in rat L6 cells assessed as release of acid-soluble [3H]-phenylalanine into the media normalized by total protein at 1 uM after 4 hrs by scintillation counting relative to control; assay type: functional; set-up: scale not given: the % may be the effect or the level left
In short: (§4)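 L6 myoblasts differentiated 7–9 d in 2% serum into myotubes. Proteins labelled 16 h with 1.5 μCi/mL [3H]-phenylalanine, then washed. Cells treated 4 h in serum-free medium with vehicle (0.1% ethanol), compound (0.3–30 μM; single-point screen 10 μM), or 10 nM insulin. Medium TCA-precipitated and released [3H]-phenylalanine counted, normalized to mg cell protein (BCA). Triplicate; one-way ANOVA with Dunnett's test.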

L6 [12] = test: Decrease in protein degradation in rat L6 cells assessed as release of acid-soluble [3H]-phenylalanine into the media normalized by total protein at 0.3 to 20 uM after 4 hrs by scintillation counting relative to control; assay type: functional, cell-based; in short: as §4
Rattus norvegicus [13] = test: Induction of Myf5 mRNA expression in Wistar rat at 60 mg/kg, po qd for 24 days by RT-PCR analysis relative to control; assay type: functional; in short: as §2
Rattus norvegicus [14] = test: Induction of Myog mRNA expression in Wistar rat at 60 mg/kg, po qd for 24 days by RT-PCR analysis relative to control; assay type: functional; in short: as §2
L6 [15] = test: Decrease in protein degradation in rat L6 cells assessed as release of acid-soluble [3H]-phenylalanine into the media normalized by total protein at 10 uM after 4 hrs by scintillation counting relative to control; assay type: functional; set-up: scale not given: the % may be the effect or the level left; in short: as §4
Rattus norvegicus [16] = test: Anabolic effect in Wistar rat assessed as increase in limb grip strength at 60 mg/kg, po qd for 24 days; assay type: functional, organism-based; set-up: dose 60 mg/kg
Rattus norvegicus [17] = test: Upregulation of Adar1d gene expression in Wistar rat at 60 mg/kg, po qd for 24 days by PCR analysis relative to control; assay type: functional; in short: as §1
L6 [18] = test: Increase in protein synthesis in rat L6 cells assessed as [3H]-phenylalanine incorporation at 0.3 to 30 uM after 4 hrs by scintillation counting relative to control
Rattus norvegicus [19] = test: Upregulation of Igf2 gene expression in Wistar rat at 60 mg/kg, po qd for 24 days by PCR analysis relative to control; assay type: functional; in short: as §2
Rattus norvegicus [20] = test: Anabolic effect in Wistar rat assessed as increase in lean body mass at 60 mg/kg, po qd for 24 days; assay type: functional
NIH3T3 [21] = test: Cytotoxicity against mouse NIH/3T3 cells after 24 hrs by MTT assay; assay type: cell-based; conditions: NIH3T3, 24 h; in short: as §3

Compound | Activity (L6 [3]) | Activity (L6 [4]) | Activity (L6 [8]) | Activity (NIH3T3 [9]) | Activity (L6 [15]) | further results
CC[C@@H](C(C)C)[C@H](O)[C@@H](O)[C@@H](C)[C@H]1CC[C@H]2[C@@H]3COC(=O)[C@H]4C[C@H](O)[C@H](O)C[C@]4(C)[C@H]3CC[C@]12C | Active | Non-toxic | 37% | Non-toxic | -24% | fold change (FC) (Rattus norvegicus [1]): 2.5; fold change (FC) (Rattus norvegicus [2]): 4.5; fold change (FC) (Rattus norvegicus [5]): 1.3; Activity (Rattus norvegicus [6]): inactive; fold change (FC) (Rattus norvegicus [7]): 2.1; fold change (FC) (Rattus norvegicus [10]): 2.5; Activity (L6 [11]): 8.2%; Activity (L6 [12]): Dose-dependent effect; fold change (FC) (Rattus norvegicus [13]): 1.3; fold change (FC) (Rattus norvegicus [14]): 1.7; Activity (Rattus norvegicus [16]): Active; fold change (FC) (Rattus norvegicus [17]): 6.5; Activity (L6 [18]): 36.9%; fold change (FC) (Rattus norvegicus [19]): 1.4; Activity (Rattus norvegicus [20]): 14.2%
CC[C@H](C(C)C)[C@H](O)[C@@H](O)[C@@H](C)[C@H]1CC[C@H]2[C@@H]3COC(=O)[C@H]4C[C@H](F)CC[C@]4(C)[C@H]3CC[C@]12C | Active | Non-toxic | 25% | Toxic | -21% | –
CC[C@@H](C(C)C)[C@H](O)[C@@H](O)[C@@H](C)[C@H]1CC[C@H]2[C@@H]3CC(=O)[C@H]4C[C@H](F)CC[C@]4(C)[C@H]3CC[C@]12C | Active | Non-toxic | 23% | Toxic | -16% | –
CC[C@@H](C(C)C)[C@H](O)[C@@H](O)[C@@H](C)[C@H]1CC[C@H]2[C@@H]3CC(=O)[C@H]4C[C@H](O)[C@H](O)C[C@]4(C)[C@H]3CC[C@]12C | Active | Non-toxic | 41% | Non-toxic | -23% | Activity (L6 [11]): 8.7%; Activity (L6 [12]): Dose-dependent effect; Activity (L6 [18]): 40.7%
CC[C@@H](C(C)C)[C@@H](O)[C@H](O)[C@@H](C)[C@H]1CC[C@H]2[C@@H]3COC(=O)[C@H]4C[C@H](O)[C@H](O)C[C@]4(C)[C@H]3CC[C@]12C | Active | Non-toxic | 13% | – | -15% | –
CC(C)[C@@H](C)[C@H](O)[C@@H](O)[C@@H](C)[C@H]1CC[C@H]2[C@@H]3COC(=O)[C@H]4C[C@H](O)[C@H](O)C[C@]4(C)[C@H]3CC[C@]12C | Active | Non-toxic | 4% | – | -6% | –
CC(C)[C@@H](C)[C@@H](O)[C@H](O)[C@@H](C)[C@H]1CC[C@H]2[C@@H]3COC(=O)[C@H]4C[C@H](O)[C@H](O)C[C@]4(C)[C@H]3CC[C@]12C | Active | Non-toxic | 12% | – | -7% | –
CC[C@@H](C(C)C)[C@H](O)[C@@H](O)[C@@H](C)[C@H]1CC[C@H]2[C@@H]3CNC(=O)[C@H]4C[C@H](O)[C@H](O)C[C@]4(C)[C@H]3CC[C@]12C | Active | Non-toxic | 21% | – | -1% | IC50 (NIH3T3 [21]): 12.5 µM
CC[C@@H](C(C)C)[C@H](O)[C@@H](O)[C@@H](C)[C@H]1CC[C@H]2[C@@H]3CC(=O)N[C@H]4C[C@H](O)[C@H](O)C[C@]4(C)[C@H]3CC[C@]12C | Active | Non-toxic | 3% | – | -14% | –
